Assay results collected from several papers.
ABL1: Tyrosine-protein kinase ABL1 (ABL1, Homo sapiens, UniProt P00519)
ABL1 phosphorylated: Tyrosine-protein kinase ABL1, phosphorylated (ABL1, Homo sapiens, UniProt P00519)

C#Cc1n[nH]c2c(-c3cn([C@@H](C)c4ccccn4)c(=O)[nH]c3=O)cc(F)cc12 — inhibition (ABL1; enzyme activity; inhibitor; 0.1 µM): -3.6%
Cc1nn(C)cc1-c1nc2c(N3CCN(Cc4ccc(Cl)cc4)CC3)c(Cl)cnc2[nH]1 — remaining binding (ABL1 phosphorylated; binding; competition with immobilised ligand; 1 µM): 100%
Cc1ncc(C)n2nc(/C=C/c3nc(N4CCCC4)cc(N4CCOCC4)n3)nc12 — inhibition (ABL1; enzyme activity; inhibitor; 10 µM): 14%
N#CC1(c2ccccn2)CCN(Cc2cc(C(=O)O)c(=O)n3ccccc23)CC1 — remaining binding (Tyrosine-protein kinase ABL1, phosphorylated (ABL1, Homo sapiens, UniProt P00519, F317L); cell-free assay; competition with immobilised ligand; 1 µM): 84%
Cn1cc(-c2cc(F)cc(N3CCn4c(cc5c4CCCC5)C3=O)c2CO)cc(Nc2ccc(N3CCN(C4COC4)CC3)cn2)c1=O — inhibition (ABL1; enzyme activity; inhibitor; 0.1 µM): -1%
CC(C)(C)c1cc(C=C(C#N)C#N)cc(Br)c1O — remaining activity (ABL1; enzyme activity; inhibitor; 0.5 µM): 59.8%
Cn1cncc1[C@](O)(COc1ccc(C#N)cc1-c1ccc(OC(F)(F)F)cc1)c1ccc(C#N)cc1 — remaining binding (ABL1 phosphorylated; cell-free assay; competition with immobilised ligand; 1 µM): 100%
Nc1ncc(-c2nc(N3CCOCC3)nc(N3CCOCC3)n2)c(C(F)F)n1 — remaining binding (Tyrosine-protein kinase ABL1, non-phosphorylated (ABL1, Homo sapiens, UniProt P00519, F317I); binding; competition with immobilised ligand; 10 µM): 84%
